# PMC7649109 (International Journal for Parasitology: Drugs and Drug …, 2020)
# Several values for one entry are separate records, joined by “and”; a condition that tells them apart may be missing. Equal values may be shown once. Read-outs that look alike come from different tables or passages of the source.
# What was measured:
# T. brucei B48 = test: resazurin viability assay, multi-drug resistant T. brucei B48; format: cell-based, Trypanosoma brucei; conditions: for R. F (Resistance factor): Table 1; for R. F (Resistance factor) / RF (Resistance factor): B48 versus s427 WT; for RF (Resistance factor): Table 5; for EC50: Trypanosoma brucei
# Summary of the method: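 s427 wild-type and B48 T. b. brucei bloodstream forms cultured in HMI-9 with 10% FBS at 37 °C/5% CO2. Wells of 2 × 10^4 cells received 23 doubling dilutions (1% v/v DMSO) plus no-drug controls for 48 h, followed by resazurin and 24 h more incubation. EC50 from ≥3 independent determinations. […]; unpaired two-tailed t-test versus s427.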
# T. brucei S427WT = test: resazurin viability assay, T. brucei s427 wild-type bloodstream forms; format: cell-based; conditions: Trypanosoma brucei
# Summary of the method: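 Bloodstream forms grown in complete HMI-9 with 10% fetal bovine serum at 37 °C/5% CO2. 2 × 10^4 cells/well were exposed for 48 h to 23 doubling dilutions of the test compound or extract, with no-drug controls and 1% (v/v) DMSO per well. Resazurin was then added for a further 24 h. EC50 is the mean ± SEM of at least 3 independent determinations.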
# [1] = tested on: Trypanosoma congolense 6C3; test: resazurin viability assay, diminazene-resistant T. congolense clone 6C3; format: cell-based; conditions: for RF (Resistance factor): Table 6; for EC50: Trypanosoma congolense, T. congolense 6C3
# Summary of the method: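 IL3000 and diminazene-resistant 6C3 T. congolense bloodstream forms grown in MEM base with 10% goat serum, 14 μL/L β-mercaptoethanol, glutamine and antibiotics at 34 °C/5% CO2. 5 × 10^4 cells/well exposed to 23 doubling dilutions (1% v/v DMSO) plus no-drug controls for 48 h, then resazurin for a further 24 h. EC50 from ≥3 independent determinations. RF = […]; unpaired two-tailed t-test versus IL3000.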
# [2] = tested on: Trypanosoma congolense IL3000; test: resazurin viability assay, T. congolense IL3000 bloodstream forms; format: cell-based
# Summary of the method: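 Bloodstream-form parasites were grown in MEM base with 10% goat serum, 14 μL/L β-mercaptoethanol, glutamine and antibiotics at 34 °C/5% CO2. Cells at 5 × 10^4/well were exposed to 23 doubling dilutions plus no-drug controls, with DMSO held at 1% (v/v) per well, for 48 h. Resazurin was then added for a further 24 h. EC50 is the mean ± SEM of ≥3 independent determinations.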
# [3] = cytotoxicity, resazurin assay on U937 cell line; format: cell-based, human; conditions: human, U937 cells
# U937 cell line = test: cytotoxicity, resazurin assay on U937 cell line; format: cell-based, human
# [4] = cytotoxicity, resazurin assay on RAW 246.7 cell line; format: cell-based, murine; conditions: mouse, RAW 264.7 macrophage cells (also printed RAW 246.7)
# RAW 246.7 cell line = test: as above; format: cell-based, murine
# [5] = read-out: EC50, AVG ± SEM, Table 5, purified compounds, T. b. brucei B48, n = 3
# [6] = read-out: EC50, AVG ± SEM, Table 5, purified compounds, T. b. brucei s427 WT, n = 3
# [7] = read-out: EC50, AVG ± SEM, Table 2, control, footnote b: EC50 in μM
# [8] = read-out: EC50, AVG ± SEM, Table 6, purified compounds, n = 3
smiles,measurement,setting,value
N=C(N)c1ccc(OCCCCCOc2ccc(C(=N)N)cc2)cc1 [Pentamidine],R. F (Resistance factor),T. brucei B48,157.84
same,R. F (Resistance factor),T. brucei B48; listed as pentamidine,158
same,RF (Resistance factor),T. brucei B48,144.08
same,RF (Resistance factor),T. brucei B48; listed as pentamidine,144
same,EC50,"T. brucei B48; read-out: EC50, AVG ± SEM, Table 1, control, footnote b: EC50 in μM, T. brucei B48",0.482 ± 0.02 µM
same,EC50,T. brucei B48; [5],0.493 ± 0.04 µM
same,EC50,"T. brucei S427WT; read-out: EC50, AVG ± SEM, Table 1, control, footnote b: EC50 in μM, T. brucei s427 WT",0.0031 ± 0.0003 µM
same,EC50,T. brucei S427WT; [6],0.0034 ± 0.0004 µM
N=C(N)c1ccc(/N=N/Nc2ccc(C(=N)N)cc2)cc1 [Diminazene],R. F (Resistance factor),"[1]; Table 2, 6C3 versus IL3000",7.75
same,RF (Resistance factor),[1]; 6C3 versus IL3000,9.81
same,RF (Resistance factor),"[1]; 6C3 versus IL3000, listed as diminazene",9.8
same,EC50,[1]; [7],1.51 ± 0.09 µM
same,EC50,[1]; [8],1.45 ± 0.04 µM
same,EC50,[2]; [7],0.2 ± 0.03 µM
same,EC50,[2]; [8],0.15 ± 0.03 µM
"C=CC(C)(C)c1c(O)cc2c(c1O)C(=O)C[C@@H](c1ccc(O)cc1)O2 [Compound 2, 6-(1,1-dimethylallyl)naringenin]",RF (Resistance factor),[1]; 6C3 versus IL3000,0.77
same,EC50,[1]; [8],5.69 µg/mL and 16.7 µM
same,EC50 at 24 h,[3],51.2 µg/mL and 150 µM
same,Selectivity Index (SI) Tbb427 WT,U937 cell line; EC50 (U937)/EC50 (T. b. brucei 427 WT),22.8
same,Selectivity Index (SI) TcoIL3000,U937 cell line; EC50 (U937)/EC50 (T. congolense IL3000),9.0
same,EC50,[2]; [8],7.35 µg/mL and 21.6 µM
same,EC50 at 24 h,[4],79.9 µg/mL and 235 µM
same,Selectivity Index (SI) Tbb427 WT,RAW 246.7 cell line; EC50 (RAW 246.7)/EC50 (T. b. brucei 427 WT),35.7
same,Selectivity Index (SI) TcoIL3000,RAW 246.7 cell line; EC50 (RAW 246.7)/EC50 (T. congolense IL3000),14.0
same,RF (Resistance factor),T. brucei B48,1.02
same,EC50,T. brucei B48; [5],2.28 µg/mL and 6.69 µM
same,EC50,T. brucei S427WT; [6],2.24 µg/mL and 6.58 µM
